In brackets after ≈: the same amount, converted by molar mass. Activity calls are given as the source filed them. No cut-off for these calls is given here.
What was measured:
[1] = test system: Bacillus subtilis; assay: Antimicrobial activity against Bacillus subtilis at 5 ug; type: functional, organism-based
Outline: (§1)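 Direct bioautography: each compound is spotted onto TLC plates and the solvent evaporated. The test organism is then grown directly on the plate. Growth inhibition is scored at the spot as active (+) or very active (++). Where a number is given, it is the radius in mm of the inhibition zone around the spot.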

[2] = test system: Micrococcus luteus; assay: Antimicrobial activity against Micrococcus luteus at 1 ug; type: functional, organism-based; outline: as §1
[3] = test system: KB; assay: Cytotoxicity against human KB cells; type: functional; conditions: read-out: ED50 (the source's name)
[4] = Selectivity index, ratio of IC50 for human KB cells to IC50 for Plasmodium falciparum D6; type: toxicity, cell-based; conditions: KB cells versus Plasmodium falciparum D6, read-out: Ratio IC50
Outline: (§2)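 Plasmodium falciparum clones were assayed in vitro: D6 (chloroquine-sensitive) and W2 (chloroquine-resistant). IC50 is in μg/mL. The selectivity index is the ratio of the antimalarial to the cytotoxic activity.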

[5] = test system: ZR-75-1; assay: Cytotoxicity against human ZR-75-1 cells; type: functional; conditions: read-out: ED50 (the source's name)
[6] = test system: Escherichia coli; assay: Antimicrobial activity against Escherichia coli at 0.1 ug; type: functional, organism-based; outline: as §1
[7] = test system: Plasmodium falciparum; assay: Antimalarial activity against chloroquine-resistant Plasmodium falciparum W2; type: functional, organism-based
Outline: (§3)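 In vitro growth inhibition of Plasmodium falciparum clones D6 (chloroquine-sensitive) and W2 (chloroquine-resistant); IC50 reported in μg/mL.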

[8] = test system: KB; assay: Cytotoxicity against vinblastine-resistant human KB cells; type: functional; conditions: read-out: ED50 (the source's name)
Outline: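 The vinblastine-resistant KB-V1 line was tested both with and without added vinblastine in the cultured tumour-cell cytotoxicity panel. Results are reported as ED50.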

[9] = test system: Escherichia coli; assay: Antimicrobial activity against Escherichia coli at 5 ug; type: functional, organism-based; outline: as §1
[10] = test system: Bacillus subtilis; assay: Antimicrobial activity against Bacillus subtilis at 0.1 ug; type: functional, organism-based; outline: as §1
[11] = test system: Bacillus subtilis; assay: Antimicrobial activity against Bacillus subtilis at 10 ug; type: functional, organism-based; outline: as §1
[12] = test system: KB; assay: Cytotoxicity against vinblastine-sensitive human KB cells; type: functional; conditions: read-out: ED50 (the source's name)
[13] = test system: Lu1; assay: Cytotoxicity against human Lu1 cells; type: functional; conditions: read-out: ED50 (the source's name)
[14] = test system: Penicillium oxalicum; assay: Antimicrobial activity against Penicillium oxalicum at 10 ug; type: functional; conditions: read-out: IZ; outline: as §1
[15] = test system: Bacillus subtilis; assay: Antimicrobial activity against Bacillus subtilis at 1 ug; type: functional, organism-based; outline: as §1
[16] = test system: Micrococcus luteus; assay: Antimicrobial activity against Micrococcus luteus at 10 ug; type: functional, organism-based; outline: as §1
[17] = test system: Micrococcus luteus; assay: Antimicrobial activity against Micrococcus luteus at 5 ug; type: functional, organism-based; outline: as §1
[18] = test system: Penicillium oxalicum; assay: Antimicrobial activity against Penicillium oxalicum at 5 ug; type: functional; conditions: read-out: IZ; outline: as §1
[19] = test system: Escherichia coli; assay: Antimicrobial activity against Escherichia coli at 1 ug; type: functional, organism-based; outline: as §1
[20] = test system: Escherichia coli; assay: Antimicrobial activity against Escherichia coli at 10 ug; type: functional, organism-based; outline: as §1
[21] = test system: Penicillium oxalicum; assay: Antimicrobial activity against Penicillium oxalicum at 0.1 ug; type: functional; conditions: for zone of inhibition at 0.1 µg/disc: read-out: IZ; outline: as §1
[22] = test system: Micrococcus luteus; assay: Antimicrobial activity against Micrococcus luteus at 0.1 ug; type: functional, organism-based; outline: as §1
[23] = target: Human immunodeficiency virus type 1 reverse transcriptase (Human immunodeficiency virus 1, UniProt Q72547); assay: (§4) Inhibition of HIV1 RT at 200 uM
Outline: (§5)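 HIV-1 reverse transcriptase inhibition was measured in an ELISA-based system.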

[24] = Inhibition of TK assessed as residual activity at 200 ug/ml
Outline: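 The enzyme was tyrosine kinase p56lck, with test compounds at 200 μg/mL. The read-out is the remaining enzyme activity.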

[25] = test system: Penicillium oxalicum; assay: Antimicrobial activity against Penicillium oxalicum at 1 ug; type: functional; conditions: read-out: IZ; outline: as §1
[26] = test system: Plasmodium falciparum; assay: Antimalarial activity against chloroquine-sensitive Plasmodium falciparum D6; type: functional, organism-based; outline: as §3
[27] = test system: LNCaP; assay: Cytotoxicity against human LNCAP cells; type: functional; conditions: read-out: ED50 (the source's name)
[28] = Selectivity index, ratio of IC50 for human KB cells to IC50 for Plasmodium falciparum W2; type: toxicity, cell-based; conditions: KB cells versus Plasmodium falciparum W2, read-out: Ratio IC50; outline: as §2
[29] = Inhibition of PKC
[30] = test system: Penicillium oxalicum; assay: Antimicrobial activity against Penicillium oxalicum at 0.01 ug; type: functional; outline: as §1
[31] = target: Human immunodeficiency virus type 1 reverse transcriptase (Human immunodeficiency virus 1) (UniProt Q72547); assay: as §4; outline: as §5

SMILES	Activity [1]	Activity [2]	EC50 [3]	selectivity ratio [4]	EC50 [5]	Activity [6]	IC50 [7]	EC50 [8]	Activity [9]	Activity [11]	EC50 [12]	zone of inhibition at 10 µg/disc [14]	Activity [15]	Activity [16]	Activity [17]	zone of inhibition at 5 µg/disc [18]	Activity [19]	Activity [20]	zone of inhibition at 1 µg/disc [25]	IC50 [26]	also measured
CCC[C@@H](O)C1=C(Br)/C(=C/Cl)OC1=O	Active	Active	0.4 µg/mL (≈ 1.42 µM)	< 1	0.4 µg/mL (≈ 1.42 µM)	Active	> 10 µg/mL	1.4 µg/mL (≈ 4.97 µM)	Active	Active	1.2 µg/mL (≈ 4.26 µM)	22 mm	Active	Active	Active	18 mm	Active	Active	14 mm	5.9 µg/mL (≈ 21 µM)	Activity [10]: inactive; EC50 [13]: 1 µg/mL (≈ 3.55 µM); zone of inhibition at 0.1 µg/disc [21]: 6 mm; Activity [22]: inactive; IC50 [23]: 700 µM; Activity [24]: 1.9%; EC50 [27]: 3 µg/mL (≈ 10.7 µM)
C[C@@H]1CC[C@H]2[C@@H](C)C(=O)O[C@@H]3O[C@@]4(C)CC[C@@H]1[C@]32OO4 [ARTEMISININ]	–	–	> 20 µg/mL	> 18200	–	–	0.006 µg/mL (≈ 0.0213 µM)	–	–	–	–	–	–	–	–	–	–	–	–	0.001 µg/mL (≈ 0.00354 µM)	selectivity ratio [28]: > 3280
CCCCCCCC/C=C(\Br)C(O)C(Br)Br (configuration not stated)	Active	inactive	–	–	–	inactive	–	–	inactive	Active	–	8 mm	inactive	Active	Active	8 mm	inactive	Active	5 mm	–	IC50 [29]: ≥ 200 µM; Activity [21]: inactive; Activity [30]: inactive
CCC[C@@H](OC(C)=O)C1=C(Br)/C(=C/I)OC1=O	Active	Active	0.1 µg/mL (≈ 0.241 µM)	< 1	< 0.1 µg/mL	inactive	> 10 µg/mL	0.2 µg/mL (≈ 0.482 µM)	Active	Active	3.6 µg/mL (≈ 8.67 µM)	17 mm	Active	Active	Active	21 mm	inactive	Active	9 mm	4.6 µg/mL (≈ 11.1 µM)	Activity [10]: inactive; EC50 [13]: 1.5 µg/mL (≈ 3.61 µM); zone of inhibition at 0.1 µg/disc [21]: 6 mm; Activity [22]: Active; IC50 [23]: 700 µM; Activity [30]: inactive; EC50 [27]: 2 µg/mL (≈ 4.82 µM)
CCC[C@@H](O)C1=C(Br)/C(=C/I)OC1=O	Active	Active	0.4 µg/mL (≈ 1.07 µM)	< 1	0.3 µg/mL (≈ 0.804 µM)	inactive	> 10 µg/mL	0.3 µg/mL (≈ 0.804 µM)	Active	Active	4.1 µg/mL (≈ 11 µM)	20 mm	inactive	Active	Active	18 mm	Active	Active	12 mm	6.8 µg/mL (≈ 18.2 µM)	Activity [10]: inactive; EC50 [13]: 1.3 µg/mL (≈ 3.49 µM); zone of inhibition at 0.1 µg/disc [21]: 4 mm; Activity [22]: inactive; IC50 [23]: 700 µM; Activity [24]: 4.2%; EC50 [27]: < 0.1 µg/mL
CCC[C@@H](O)C1=C(Br)C(=C(Br)Br)OC1=O	Active	Active	0.5 µg/mL (≈ 1.23 µM)	< 1	0.3 µg/mL (≈ 0.741 µM)	inactive	> 10 µg/mL	9.5 µg/mL (≈ 23.5 µM)	Active	Active	0.6 µg/mL (≈ 1.48 µM)	20 mm	Active	Active	Active	23 mm	inactive	Active	17 mm	2.8 µg/mL (≈ 6.92 µM)	EC50 [13]: 1.7 µg/mL (≈ 4.2 µM); Activity [22]: Active; IC50 [23]: 700 µM; Activity [24]: 4.5%; zone of inhibition at 0.01 µg/disc ([30]; read-out: IZ): 4 mm; EC50 [27]: 6.7 µg/mL (≈ 16.5 µM)
CCC[C@@H](OC(C)=O)C1=C(Br)[C@](OC)(C(Br)Br)OC1=O	inactive	inactive	6.1 µg/mL (≈ 12.7 µM)	2	3.8 µg/mL (≈ 7.93 µM)	inactive	> 10 µg/mL	6.1 µg/mL (≈ 12.7 µM)	inactive	inactive	5.3 µg/mL (≈ 11.1 µM)	9 mm	inactive	inactive	inactive	8 mm	inactive	inactive	4 mm	3.8 µg/mL (≈ 7.93 µM)	Activity [10]: inactive; EC50 [13]: > 20 µg/mL; Activity [21]: inactive; Activity [22]: inactive; Activity [31]: inactive; Activity [24]: 87.5%; EC50 [27]: 4.5 µg/mL (≈ 9.4 µM)
CCC[C@@H](OC(C)=O)C1=C(Br)[C@@](OC)(C(Br)Br)OC1=O	Active	inactive	4.1 µg/mL (≈ 8.56 µM)	1	2.8 µg/mL (≈ 5.85 µM)	inactive	> 10 µg/mL	6.2 µg/mL (≈ 12.9 µM)	inactive	Active	3.9 µg/mL (≈ 8.14 µM)	16 mm	inactive	Active	Active	14 mm	inactive	inactive	6 mm	5 µg/mL (≈ 10.4 µM)	Activity [10]: inactive; EC50 [13]: > 20 µg/mL; Activity [21]: inactive; Activity [22]: inactive; Activity [31]: inactive; Activity [24]: 22.7%; EC50 [27]: 3.6 µg/mL (≈ 7.52 µM)
